Assay results: the EternaBench riboswitch data

Tested on: MS2 coat protein
Assay: apparent Kd, MS2 coat protein; higher = weaker binding; RNA-MaP array; FMN 200 µM where present
Procedure, shortened: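 Designs were transcribed by stalled E. coli RNA polymerase on Illumina sequencing-chip clusters. They were titrated with SNAP-549-labelled MS2 coat protein from 0.7 or 1.5 nM, doubling to 3 µM, without and then with constant ligand. Buffer: 100 mM Tris-HCl pH 7.5, 80 mM KCl, 4 mM MgCl2, BSA, DTT, yeast tRNA, Tween-20. Green signal was normalised to red-channel RNA signal and control-cluster median Fmax. Apparent Kd is the median of filtered per-cluster binding-curve fits.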

[1] = designed as: OFF switch for flavin mononucleotide, no ligand
[2] = ligand present: flavin mononucleotide, designed as: OFF switch for flavin mononucleotide
[3] = designed as: ON switch for flavin mononucleotide, no ligand
[4] = ligand present: flavin mononucleotide, designed as: ON switch for flavin mononucleotide

Sequence | apparent Kd [1] [nM] | apparent Kd [2] [nM] | apparent Kd [3] [nM] | apparent Kd [4] [nM]
ACUUGUAAGCAGAAGGCAGUCAUUAUAUUCAUCAUGUAGACAUGAGGAUCACCCAUGUAUAGUACUGAGGAUAUGCAUCGAUAG | 6.75 | 10.3 |  | 
ACUUUAACUCGACAUGAGGAUCACCCAUGUCCUAGUACUACACAGGAUAUCUCGGACUCCUCGUGAGAGAAGGGUGAGCACUAA |  |  | 395 | 587
ACUUUACGAGGAUAUACUGUCGGGCCUCGGGCGUACAUGCGACAUGAGGAUCACCCAUGUAGAAGGCGUUUACU | 33.1 | 119 |  | 
AGAAAACAUGAGGAUCACCCAUGUCAGGAUAUCCUGCGGCGAUACAAGCCACGUUGUCGGAGAAGGGACAGGGA | 58 | 89.7 |  | 
AGAAAACAUGAGGAUCACCCAUGUGAGGAUAUCGAUGUCCAAGCCCGGGUGCGGGACUCGAGAAGGCACUUGGG | 55.7 | 36.8 |  | 
AGAAAACAUGAGGAUCACCCAUGUGAGGAUAUCGAUGUCCAGGGCCUGGUGCGGGACUCGAGAAGGCACUGGGA | 59.9 | 86.9 |  | 
AGAAAGGCAGGAUAUACAUGAGGAUCACCCAUGUUAAGAAAGACGGAAACGUCAAGAAGUAGAAGGGCCAAGAA | 23.4 | 21.1 |  | 
AGACCGCUACGCCGGUUUCACGCACAGGAUAUGCGGUUACAUGAGGAUCACCCAUGUGGCCAUGUGCAGAAGGGUGGUUCGUUA |  |  | 36.1 | 11.5
AGACGGAGCUGAGGAUAUAACAUGAGGAUCACCCAUGUAAGUCUCCAGGAAACUGGAGACAAUAGUUAGAAGGCAGCUCCGUCA | 13.6 | 22.3 |  | 
AGACUGAAGCAAGGAUAUUGUAAGGUUAUUGUACAAGAAGGUGCUGUUUAUGUCUCUUAACAUGAGGAUCACCCAUGUUUUGAA |  |  | 19.7 | 19.1
AGACUGCGUAGAAUUAGCAGCUGACAGGAUAUGACAUGAGGAUCACCCAUGUGAAAUAAGAAGGGUCAGAAGGGUCACGACACA | 11.7 | 9.98 |  | 
AGAGACCUCACAGGAUAUGCUGGACUUUGUCCAGCAGAAGGGUGAAAACAUGAGGAUCACCCAUGUAUGGUCUCCAAAUUUAAU |  |  | 167 | 12.8
AGAGACCUCACAGGAUAUGCUGGACUUUGUCCAGCAGAAGGGUGAUAACAUGAGGAUCACCCAUGUAUGGUCUCCAAAUUUAAU |  |  | 1110 | 131
AGAUAGUGGUGAGGAUAUCAGAAUAGAAAGAAAUGAGAAGGCACACAUGAGGAUCACCCAUGUGAGUUCUUGAGAUUACAUGGU | 18.4 | 34.2 |  | 
AGAUCACAUGAGGAUCACCCAUGUCAGGAUAUGAUACUAUGUACUUCGGUACAUAGUAUCAGAAGGGAUAUAAA | 70.7 | 239 |  | 
AGAUCGAGUGUGAGGAUAUUGACCGGACGACCCAUCGAGAAGGCACAUGAGGAUCACCCAUGUGAUUCGGCUCA | 17.7 | 26.4 |  | 
AGAUGACAAAGUCAUCUCGCGCUGACAUGAGGAUCACCCAUGUAGGAUAUAUUACUCAAAGAGUAAUAGAAGGACAUGUGUCUU | 29.9 | 72.2 |  | 
AGAUGGCGAGGAUAUACAUGAGGAUCACCCAUGUGAAGAUAAAGAGUGAGGAAGAAAAGUAGAAGGCGCUGUCA | 123 | 506 |  | 
AGAUGGCGAGGAUAUACAUGAGGAUCACCCAUGUGAGAUAAAUAAGUGAGGAAGAAAAGUAGAAGGCGCUGUCA | 81.3 | 387 |  | 
AGAUUCAUGGCCCGUUCGGGCUCACAUGAGGAUCACCCAUGUGAGGAUAUGACGUACCUGACUCGUCAGAAGGCGCAUGCGAAU | 7.41 | 13.7 |  | 
AGAUUCAUGGCCCGUUUGGGCCCACAUGAGGAUCACCCAUGUGAGGAUAUGACGUACCUGACUCGUCAGAAGGCGCAUGCGAAA | 7.45 | 16.7 |  | 
AGAUUUGUACAUGAGGAUCACCCAUGUUAAUAGGUGUUUGUCAGAAGGCAUUAAGAGAGAAUUAAUGAGGAUAUGAAGUUACAU |  |  | 42.3 | 21.7
AGCAACAUGAGGAUCACCCAUGUUGGUUCGAAAACGGACUCACAGGAUAUGCAGCGUGAUCGCUCGCAGAAGGGUGCGUCCUCA |  |  | 51.2 | 38.7
AGCAAGUAUACAUGAGGAUCACCCAUGUUUUUUAGGGUUAUCAGAAGGUACAUUUUGAGAUAGAGUAAGGAUAUGAAAUAUGCG |  |  | 214 | 130
AGCACGUCAGGAUAUCUGAUGUCUAACUUCGGUUAGACAUCAGAGAAGGGACAUGAGGAUCACCCAUGUGCAAA | 60.6 | 77.9 |  | 
AGCAGACGAGGAUAUAAAUUUGAUAACAUGAGGAUCACCCAUGUGAUCGAUAGAUCAAAUUUAGAAGGCGUCUGCU | 647 | 940 |  | 
AGCAGACGAGGAUAUAGAUUUAGAUACAUGAGGAUCACCCAUGUAUAGAUGUAUUUAGAUUUAGAAGGCGUCUGCU | 211 | 221 |  | 
AGCAUGGUAGGAUAUACGGAGCAUUAGGGUUUGUUGUGUGGACAUGAGGAUCACCCAUGUAGAAGGGCCGUGCA | 47 | 64.2 |  | 

Sequence | apparent Kd [1] [nM] | apparent Kd [2] [nM] | apparent Kd [3] [nM] | apparent Kd [4] [nM]
AGCAUGUAAGGAUAUGCAAGUGGCACGGAUAGUACCAGAAAGCAGAAGGUACAUGAGGAUCACCCAUGUGCUCC | 26.8 | 94.9 |  | 
AGCAUGUGAGGAUAUGCAGUUGACCGGUACGCCCAGUCAGGGCAGAAGGCACAUGAGGAUCACCCAUGUGAUAG | 44.7 | 122 |  | 
AGCCUACAUGAGGAUCACCCAUGUCAGGAUAUCUCGCGGCGCGUCAAGUUCACGCCGCAGAGAAGGGACUCGGG | 47.9 | 47.3 |  | 
AGCGAACAUGAGGAUCACCCAUGUGAAAAACAUAGAGGAUAUGUCGCAUGAGUGUAAAAGACAGAAGGCUAUCGCA |  |  | 225 | 54.8
AGCGGCCGAGGAUAUACAAUCCUCCUGGCAGCCUGUCUGCCACAUGAGGAUCACCCAUGUAGAAGGCGGACCGC | 167 | 38.3 |  | 
AGCGGCGCGGGCCACCGCAGAACCAGAAGGACAUGAGGAUCACCCAUGUAACAGAACAGGGCGGUGUAGGAUAUGGCAGGCUCG | 25.1 | 46.2 |  | 
AGCGUGUUAGGAUAUACACGACGCUGGGUAGCUAGCGGAGGGUAGAAGGGACAUGAGGAUCACCCAUGUUCGGG | 74.1 | 105 |  | 
AGCUACGUUUCGUAGCAGCUAGGUGAGGAUAUCCUUUACAUGAGGAUCACCCAUGUUUAGCCAUGGGAGAAGGCGCCUAGAAAG |  |  | 1090 | 113
AGCUACGUUUCGUAGCAGUGUCAUCGAGAAGGCCCUGACAUGAGGAUCACCCAUGUUGUUACAUGGGAGGAUAUCGAUGAUACU |  |  | 13.4 | 5.59
AGCUACGUUUCGUAGCAGUGUCAUCGAGAAGGCCCUUACGUGACAACAUGAGGAUCACCCAUGUGGGAGGAUAUCGAUGAUACA |  |  | 11.8 | 11.5
AGCUAGUGAGGAUAUACGAACAUGUCAAAAGACGUGAAUAAACAUGAGGAUCACCCAUGUAGAAGGCACUAGCA | 17.5 | 16.2 |  | 
AGCUGGUGACAGCAUCCAUCAAAACAUGAGGAUCACCCAUGUAGAAGGCUGUACGGUUACCGUACAGAGGAUAUACAAUGAUGA | 16.3 | 27.3 |  | 
AGCUGGUGACAGCAUCCAUCAUAACAUGAGGAUCACCCAUGUAGAAGGCUGUACGGUUACCGUACAGAGGAUAUACAAUGAUGG | 7.4 | 7.32 |  | 
AGCUGUGGCAGAGGAUAUACUUCAAUAAUCCAUUGCAAAUAGCGAUGGACAUGAGGAUCACCCAUGUAGAAGGCUGUCUCAGCA | 19.9 | 46.2 |  | 
AGCUGUGGCCGAGGAUAUCUAAAACCUCAAAACGAAAUAUAAUCGAACAUGAGGAUCACCCAUGUAGAGAAGGCGGUCUCAGCA | 270 | 514 |  | 
AGCUGUGGCCGAGGAUAUCUAACAAUCCAAACCGAAAUAUAAUCGGACAUGAGGAUCACCCAUGUAGAGAAGGCGGUCUCAGCA | 48.1 | 65 |  | 
AGCUGUGGCCGAGGAUAUCUAUCUUCAAUAACCGAAAUAUAAUCGGACAUGAGGAUCACCCAUGUAGAGAAGGCGGUCUCAGCA | 33.6 | 84.5 |  | 
AGGAAACAUGAGGAUCACCCAUGUAAAGAAGGGUGAGGAUAUACAAAGAAAAGAAAGAAAGUAGAAGGCACAAAAG |  |  | 556 | 635
AGGAAACAUGAGGAUCACCCAUGUAAAGAUGGGCGAGGAUAUCGAAAGAAAAGAAAGAAACGAGAAGGCGCAAAAG |  |  | 305 | 72.1
AGGACGAGGCAGAAGGGACAUGAGGAUCACCCAUGUACCGUGGUUCAGCAGUCAGGAUAUGCCGUACGUAAACAUAUCGUAAGA | 10.3 | 71 |  | 
AGGAGAAAUGUAGGAUAUGGAUAUAUAUAUGGGCAAAGCGCAUAUAUAUAUCCAGAAGGACAUGAGGAUCACCCAUGUUUCCCU | 11.8 | 13 |  | 
AGGCCGCUACGCCGGCUUCACGCACAGGAUAUGCAGUUACAUGAGGAUCACCCAUGUGGCCAUGUGCAGAAGGGUGGUUCGCGA |  |  | 39.5 | 18.6
AGGCGUGCUGAGGAUAUACUACCGGUUGCGAUAGUAGAAGGUAGCACAUGAGGAUCACCCAUGUGGUCAGAUGC | 24 | 64.6 |  | 
AGGGAGUAAGGAUAUCGGAAAGGACACGAAAGUGACAAAGACGAGAAGGUACAUGAGGAUCACCCAUGUAAAAA | 21.3 | 20.1 |  | 
AGGGAGUUAGGAUAUGCUGCUCGUCACUUGCGUGAUGAGUAGCAGAAGGAACAUGAGGAUCACCCAUGUAAAGA | 34.9 | 28.8 |  | 
AGGGUGGGCUCAGGAUAUCAGGGAGAGAUGUGGACAUGAGGAUCACCCAUGUACCAGUGUUGUCAUGAGAAGGGAGAUACUGUA |  |  | 52.7 | 28
AGGUAAGACUUAAUUGUGCUGGUGAGAAGGCUACUGGUUGUGGUCUACAUGAGGAUCACCCAUGUUGAGGAUAUCAUCGGUAUC | 606 | 72.7 |  | 
